Screens deposited in PubChem by several laboratories.
A selection: hits, their analogues and other compounds. The true share with any hit is near 0.89%.
hiPSC survival – hiPSC single-cell survival enhancement | AID 602274 | ATPlite luminescence; 100% = ROCK inhibitor wells, 0% = DMSO | survival enhancement, % at 20 µM | hit rate 0.044% among 360,000; in the data active = survival enhancement above about 18%;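 note: cells exposed to compounds for 16 hours before the ATP read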
ABCB6 inh MLPCN – blocks the human ABCB6 transporter. K562-ABCB6 porphyrin accumulation, flow cytometry, 1 h; stronger effect = lower value. hit rate 0.19% among 360,000. fluorescence ratio to DMSO, % at 10 µM. Q9NP58;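 active = fluorescence ratio to DMSO below 75%, the collection mean minus 3 SD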;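 note: signal is porphyrin accumulated inside mitochondria; lower ratio means ABCB6 inhibition with less porphyrin fluorescence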
Target sequence (Q9NP58 whole entry, looked up): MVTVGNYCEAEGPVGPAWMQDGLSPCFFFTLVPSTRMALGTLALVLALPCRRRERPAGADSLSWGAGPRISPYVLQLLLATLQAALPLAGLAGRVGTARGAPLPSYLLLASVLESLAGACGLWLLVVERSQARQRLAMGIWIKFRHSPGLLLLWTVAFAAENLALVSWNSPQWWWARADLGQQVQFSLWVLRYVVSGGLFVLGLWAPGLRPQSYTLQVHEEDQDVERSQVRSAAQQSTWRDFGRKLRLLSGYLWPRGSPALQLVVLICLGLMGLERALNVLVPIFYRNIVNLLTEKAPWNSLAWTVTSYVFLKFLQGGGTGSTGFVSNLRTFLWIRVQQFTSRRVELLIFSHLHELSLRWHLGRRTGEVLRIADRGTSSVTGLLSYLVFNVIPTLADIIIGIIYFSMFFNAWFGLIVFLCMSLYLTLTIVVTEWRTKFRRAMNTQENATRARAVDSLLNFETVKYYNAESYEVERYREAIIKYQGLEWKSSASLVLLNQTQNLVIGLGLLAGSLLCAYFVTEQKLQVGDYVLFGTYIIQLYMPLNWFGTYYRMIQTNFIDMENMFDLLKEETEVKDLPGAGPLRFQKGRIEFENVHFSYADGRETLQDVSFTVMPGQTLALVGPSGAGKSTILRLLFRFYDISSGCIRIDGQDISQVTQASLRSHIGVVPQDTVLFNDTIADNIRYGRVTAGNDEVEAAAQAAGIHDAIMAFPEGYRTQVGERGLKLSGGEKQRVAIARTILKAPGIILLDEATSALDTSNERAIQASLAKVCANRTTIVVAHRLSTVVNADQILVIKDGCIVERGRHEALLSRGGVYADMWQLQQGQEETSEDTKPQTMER
Arr AP2 block – human beta-arrestin and AP2 interaction inhibition; FITC-arrestin peptide / GST-AP2 beads, flow cytometry; AP2 beta2 appendage carries R879A mutation; inhibition, % at 10 µM; hit rate 0.31% among 340,000;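 active = inhibition above a set limit, near 3 SD of compounds lacking own fluorescence, cut at about 54% in these data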
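System: GST-tagged AP2 beta2-adaptin appendage (R879A) on 4 µm glutathione beads / Reagent: FITC-arrestin peptide, 50 nM / Detection: HyperCyt-sampled flow cytometry, FL1 channel, ex 488/em 535 nm / Timing: 12 min plus 1 h, RT / Buffer or medium: PBS plus Tween 20 (0.05%) and BSA (0.1%)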
PG9 Ab binder – PG9 antibody binding by small molecule. hit rate 0.43% among 360,000. inhibition, % at 6.7 µM. TR-FRET gp120-PG9 antibody binding. AID 624416; in the data active = inhibition above about 8.5%
Arr-AP2 CP1 – blocks beta-arrestin peptide binding to human AP2 | GST-AP2 beads, FITC arrestin peptide binding, flow cytometry; GST-fused beta2-adaptin appendage, R879A mutant | inhibition, % at 10 µM | hit rate 2% among 1,300 | shares compounds with Arr AP2 block | AID 504908;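 active = inhibition above a set limit, roughly 3 SD of non-fluorescent compound noise, cut at about 38% in these data; inactive = inhibition at or below that limit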;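 note: loss of bead fluorescence from 50 nM FITC arrestin peptide bound to appendage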
GST-FITC bead – GST-GSH bead binding interference, counter-screen | shares compounds with Arr AP2 block | GST-fluorescein binding to GSH beads, fluorescence | inhibition, % at 10 µM | hit rate 2% among 1,300 | AID 588338;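 active = inhibition above 50%, about 3 SD of the inhibition seen with non-fluorescent compounds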;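 note: fluorescein maleimide labelled GST captured on 4 micron glutathione beads; higher means more loss of bead fluorescence from quenching or blocked binding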
Each line names hits and unclear results; the compound was inactive in the other large screens (follow-up assays come after a bar, where shown).

CC1Cc2ccccc2N1C(=O)COC(=O)c1cccnc1Cl (stereo not given)	none
CC(C)c1nnc(NC(=O)Cc2ccccc2[N+](=O)[O-])s1	Arr AP2 block 58 | Arr-AP2 CP1 inactive | GST-FITC bead inactive
COc1ccc(Nc2ncccc2C(=O)NCc2ccccc2)cc1	Arr AP2 block 58 | Arr-AP2 CP1 inactive | GST-FITC bead inactive
Cc1cnc(C(=O)OCC(=O)N2c3ccccc3CC2C)cn1 (stereo not given)	Arr AP2 block 55 | Arr-AP2 CP1 inactive | GST-FITC bead inactive
CCC(C(=O)NCc1ccco1)N(Cc1cccs1)C(=O)CNS(=O)(=O)c1ccccc1 (stereo not given)	Arr AP2 block 55 | Arr-AP2 CP1 inactive | GST-FITC bead inactive
CCOc1ccccc1NC(=O)c1ccc(F)c(S(=O)(=O)N2CCC3(CC2)OCCO3)c1	Arr AP2 block 60.8 | Arr-AP2 CP1 inactive | GST-FITC bead inactive
Cc1cc(C(=O)Nc2cccc(S(=O)(=O)N3CCCCC3)c2)c2ccccc2n1	none | Arr-AP2 CP1 inactive | GST-FITC bead inactive
CC(C)(C)OC(=O)N1CCC2CCN(CCc3ccccc3)CC21 (stereo not given)	none (no result: hiPSC survival, ABCB6 inh MLPCN, Arr AP2 block)
COc1ccc(C=O)cc1COc1ccccc1F	none
Cc1ccccc1CN1CCN(C(=O)c2ccc(S(=O)(=O)NCc3ccco3)cc2)CC1	none | Arr-AP2 CP1 inactive | GST-FITC bead inactive
Cn1nccc1C(=O)Nc1sc2c(c1C#N)CCCC2	none
CCN1CCN(S(=O)(=O)c2ccc(OC)c(NC(=O)c3ccccc3)c2)CC1	none | Arr-AP2 CP1 inactive | GST-FITC bead inactive
CC[C@@]1(O)C(=O)OCc2c1cc1n(c2=O)Cc2cc3c(N)cccc3nc2-1	none
Cc1ccccc1S(=O)(=O)N1CCCc2nc(C)c(C)cc21	none (no result: hiPSC survival, ABCB6 inh MLPCN, Arr AP2 block)
Nc1nc2c(ncn2[C@@H]2O[C@H](C(=O)NCC(c3ccccc3)c3ccccc3)[C@@H](O)[C@H]2O)c(=O)[nH]1	none (no result: hiPSC survival, ABCB6 inh MLPCN, Arr AP2 block)
CC1(C)OC(=O)C2=C(CC(CCc3ccccc3)OC2c2cccc(C(F)(F)F)c2)O1 (stereo not given)	none (no result: hiPSC survival, ABCB6 inh MLPCN, Arr AP2 block)
Brc1ccc(CN2CCCc3nc(-c4ccccc4)ccc32)cc1	none (no result: hiPSC survival, ABCB6 inh MLPCN, Arr AP2 block)
N#CCC(=O)N/N=C\c1cccc(OC/C=C/c2ccccc2)c1	none
Cc1noc(C)c1S(=O)(=O)N1CCCc2nc(-c3ccccc3)ccc21	none (no result: hiPSC survival, ABCB6 inh MLPCN, Arr AP2 block)
CCOc1ccccc1NC(=O)c1ccc(S(=O)(=O)N2CCCCC2)cc1	none
Cc1cc(Br)ccc1OCCNCc1ccccc1	Arr AP2 block 56 | Arr-AP2 CP1 inactive | GST-FITC bead inactive
Cn1ccnc1C(=O)c1cc(SCC(=O)NC2CC2)nc2ccccc12	none
O=C(N=c1ccn(-c2nc3ccccc3nc2NS(=O)(=O)c2ccccc2)cc1)c1cccs1	Arr AP2 block 58 | Arr-AP2 CP1 inactive | GST-FITC bead 60
COc1ccc(C(O)P(=O)(O)CCc2ccccc2)cc1 (stereo not given)	Arr AP2 block 62 | Arr-AP2 CP1 inactive | GST-FITC bead inactive
Cc1ccc(N(CCC#N)C(=O)COC(=O)c2ccccn2)cc1	Arr AP2 block 69 | Arr-AP2 CP1 inactive | GST-FITC bead inactive
O=c1cc(CO)oc(CN2CCN(c3cccc(C(F)(F)F)c3)CC2)c1O	none
CS(=O)(=O)N1CCN(C(=O)c2cc(-c3cccnc3)nc3ccc(Br)cc23)CC1	Arr AP2 block 64.4 | Arr-AP2 CP1 inactive | GST-FITC bead inactive
CC12CC3(C)CC(C)(C1)CC(C(=O)NCc1ccccn1)(C2)C3	none
COc1ccc(NC(=O)CCc2nnc3ccc(N4CCC(C)CC4)nn23)cc1	none
COC(=O)[C@]12C[C@H](CC(=O)N3CCN(C(=O)c4ccco4)CC3)C(=O)N(Cc3ccccc3)C1=C[C@H](C1CCCC1)O[C@@H]2C	none (no result: hiPSC survival, ABCB6 inh MLPCN, Arr AP2 block)
CCCC(=O)OC[C@H]1CN(C2CCCC2)S(=O)(=O)c2c(Oc3ccc(F)cc3OC)cccc2O1	none (no result: hiPSC survival, ABCB6 inh MLPCN, Arr AP2 block)
O=C(OCc1ccc(F)cc1)c1ccc2c(c1)-c1ccccc1C2=O	Arr AP2 block 94 | Arr-AP2 CP1 inactive | GST-FITC bead inactive
Cc1ccc(NC(=O)COC(=O)C2CSC3(C)CCC(=O)N23)c(C)c1 (stereo not given)	Arr AP2 block 68.8 | Arr-AP2 CP1 inactive | GST-FITC bead inactive
COc1ccc(S(=O)(=O)N2CCN(C)CC2)cc1NC(=O)c1ccccc1	none | Arr-AP2 CP1 inactive | GST-FITC bead inactive
COc1ccc2cc(C(=O)Nc3ccc(F)cc3)sc(=O)c2c1OC	Arr AP2 block 99 | Arr-AP2 CP1 inactive | GST-FITC bead inactive
COc1ccc(S(=O)(=O)N2CCOCC2)cc1NC(=O)c1cc(=O)[nH]c2ccccc12	none | Arr-AP2 CP1 inactive | GST-FITC bead inactive
O=C(COC(=O)/C=C/c1cccc(C(F)(F)F)c1)Nc1cccc2ccccc12	Arr AP2 block 91 | Arr-AP2 CP1 inactive | GST-FITC bead inactive
CN(C(=O)c1cn(C)c2ccccc12)c1ccc(Oc2cccnc2)cc1	none (no result: hiPSC survival, ABCB6 inh MLPCN, Arr AP2 block)
O=C(NCC(F)(F)F)N1CCOCC1	Arr AP2 block 68 | Arr-AP2 CP1 inactive | GST-FITC bead inactive
CC(=O)N1C[C@@H](CO)[C@@H](N(C)C(=O)Nc2cccc3ccccc23)C[C@H]1c1ccccc1	none (no result: hiPSC survival, ABCB6 inh MLPCN, Arr AP2 block)
O=C(NC1CCCCC1)N(CCN1CCOCC1)Cc1cc2cc3c(cc2[nH]c1=O)OCCO3	none
CCOC(=O)C1CCN(c2cc3c(cc2NC(=O)c2ccccc2Br)n(C)c(=O)n3C)CC1	none | Arr-AP2 CP1 inactive | GST-FITC bead inactive
O=C(C(=O)N1CCN(S(=O)(=O)c2ccc(Cl)cc2)CC1)c1cccc(C(F)(F)F)c1	none (no result: hiPSC survival, ABCB6 inh MLPCN, Arr AP2 block)
COC(=O)[C@@H](Cc1ccccc1)N[C@H](/C=C/c1ccccc1)[C@@H](O)Cc1ccccc1	none (no result: hiPSC survival, ABCB6 inh MLPCN, Arr AP2 block)
CCNC(=O)NC(=O)COC(=O)C1CSC2(C)CCC(=O)N12 (stereo not given)	none
CCc1ccc(S(=O)(=O)c2nnn3c2nc(NCCNC(C)=O)c2ccccc23)cc1	none
O=C(c1cc(-c2ccccc2)nc2ccccc12)N1CCN(c2ccccn2)CC1	none
CCCCN1CC(COCc2ccccc2)Oc2cccc(Oc3ccc(F)cc3OC)c2S1(=O)=O (stereo not given)	none (no result: hiPSC survival, ABCB6 inh MLPCN, Arr AP2 block)
COCCN1CCCc2nc(-c3ccc(Br)cc3)ccc21	none (no result: hiPSC survival, ABCB6 inh MLPCN, Arr AP2 block)
COc1ccc2c(c1)c1ccc3c(c1n2C)C(=O)C=CC3=O	hiPSC survival 28, Arr AP2 block 57 | Arr-AP2 CP1 inactive | GST-FITC bead inactive
CC(=O)c1ccc(-c2ccccc2C2=CC(=O)CC(C)(C)C2=O)cc1	none (no result: hiPSC survival, ABCB6 inh MLPCN, Arr AP2 block)
Cc1cc(N2C(=O)C(O)=C(C(=O)c3cc4ccccc4o3)C2c2ccc(OC(C)C)cc2)no1 (stereo not given)	none
CCCCc1ccc(NC(=O)CC(C)=O)cc1	none | Arr-AP2 CP1 inactive | GST-FITC bead inactive
CC(=O)/C(=N\Nc1cccc(Cl)c1)Sc1nnc(-c2ccccc2)n1-c1ccccc1	Arr AP2 block 105 | Arr-AP2 CP1 inactive | GST-FITC bead inactive
